Measured values taken from ChEMBL document CHEMBL2407071, “Exploring 4-substituted-2-thiazolylhydrazones from 2-, 3-, and 4-acetylpyridine as selective and reversible hMAO-B inhibitors” (Eur J Med Chem, 2013).

Experiments:
[1] = molecular target: T1, Amine oxidase [flavin-containing] A (Homo sapiens, UniProt P21397); assay: Inhibition of recombinant human MAO-A assessed as oxidation of kynuramine to 4-hydroxyquinoline after 20 mins by spectrofluorometric analysis
T1 sequence (P21397 whole entry): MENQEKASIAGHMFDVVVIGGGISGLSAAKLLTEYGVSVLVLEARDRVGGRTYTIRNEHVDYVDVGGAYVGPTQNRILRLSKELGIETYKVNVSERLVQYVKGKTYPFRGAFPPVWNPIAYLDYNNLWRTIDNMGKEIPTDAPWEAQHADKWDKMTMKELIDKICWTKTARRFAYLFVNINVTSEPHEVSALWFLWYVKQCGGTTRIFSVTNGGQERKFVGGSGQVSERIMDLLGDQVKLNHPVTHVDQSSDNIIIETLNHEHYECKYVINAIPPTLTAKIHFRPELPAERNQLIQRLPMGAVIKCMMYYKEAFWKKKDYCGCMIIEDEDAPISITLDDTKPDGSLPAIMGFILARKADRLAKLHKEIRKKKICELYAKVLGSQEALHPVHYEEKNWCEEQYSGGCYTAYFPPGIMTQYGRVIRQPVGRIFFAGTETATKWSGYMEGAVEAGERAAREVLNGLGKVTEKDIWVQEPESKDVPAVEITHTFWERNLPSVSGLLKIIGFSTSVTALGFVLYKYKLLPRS
Outline: (§1)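 Enzyme from insect-cell microsomes expressing recombinant human MAO-A or MAO-B, at 0.0075 mg protein/mL, in 100 mM potassium phosphate pH 7.4 made isotonic with 20.2 mM KCl, with 4% DMSO. Kynuramine was 45 µM for MAO-A and 30 µM for MAO-B. Inhibitor range 0-100 µM, six log-spaced concentrations. Incubated 20 min at 37 °C, stopped with 2N NaOH and centrifuged. 4-Hydroxyquinoline read by fluorescence (ex 310/em 400 nm) against a calibration curve. One-site competition fit; three experiments, mean ± SD.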

[2] = molecular target: T2, Amine oxidase [flavin-containing] B (Homo sapiens, UniProt P27338); assay: Inhibition of recombinant human MAO-B assessed as oxidation of kynuramine to 4-hydroxyquinoline after 20 mins by spectrofluorometric analysis; outline: as §1
T2 sequence (P27338 whole entry): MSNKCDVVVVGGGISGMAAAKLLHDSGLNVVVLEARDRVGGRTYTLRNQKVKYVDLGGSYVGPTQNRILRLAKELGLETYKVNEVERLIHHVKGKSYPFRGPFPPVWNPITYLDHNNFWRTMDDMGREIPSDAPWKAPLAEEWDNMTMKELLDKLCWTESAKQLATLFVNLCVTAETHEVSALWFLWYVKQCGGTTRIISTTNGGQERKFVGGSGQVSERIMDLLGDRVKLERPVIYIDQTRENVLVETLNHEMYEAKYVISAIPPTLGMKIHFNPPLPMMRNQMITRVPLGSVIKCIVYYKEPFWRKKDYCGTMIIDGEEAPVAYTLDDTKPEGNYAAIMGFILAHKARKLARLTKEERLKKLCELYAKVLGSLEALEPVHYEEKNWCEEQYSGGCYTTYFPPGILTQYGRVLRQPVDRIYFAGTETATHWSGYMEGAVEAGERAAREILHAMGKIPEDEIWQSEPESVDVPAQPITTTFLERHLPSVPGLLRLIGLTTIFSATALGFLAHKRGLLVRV

[3] = molecular target: T2, Amine oxidase [flavin-containing] B; assay: Competitive inhibition of recombinant human MAO-B using kynuramine as substrate by Lineweaver-Burk plot analysis
[4] = molecular target: T2, Amine oxidase [flavin-containing] B; assay: Reversible inhibition of recombinant human MAO-B assessed as oxidation of kynuramine to 4-hydroxyquinoline at IC50 to 2 times IC50 up to 60 mins by spectrofluorometric analysis; conditions: 1 h
[5] = molecular target: T2, Amine oxidase [flavin-containing] B; assay: Mixed type inhibition of recombinant human MAO-B using kynuramine as substrate by Lineweaver-Burk plot analysis

C/C(=N\Nc1nc(-c2ccccc2)cs1)c1cccnc1
IC50 ([1]; read-out: IC50): 21.3 µM | IC50 ([2]; read-out: IC50): 0.944 µM

C/C(=N/Nc1nc(C)cs1)c1ccncc1
IC50 [1]: Not Active | IC50 [2]: Not Active

C/C(=N/Nc1nc(-c2ccccc2)cs1)c1ccncc1
inhibition (INH) [3]: Active | inhibition (INH) [4]: Active | IC50 ([1]; read-out: IC50): 2.67 µM | IC50 ([2]; read-out: IC50): 0.013 µM

C/C(=N\Nc1nc(C)cs1)c1ccccn1
IC50 [1]: Not Active | IC50 [2]: Not Active

C/C(=N\Nc1nc(-c2ccccc2)cs1)c1ccccn1
IC50 ([1]; read-out: IC50): 16.6 µM | IC50 ([2]; read-out: IC50): 3.84 µM

C/C(=N\Nc1nc(C)cs1)c1cccnc1
IC50 ([1]; read-out: IC50): 6.91 µM | IC50 ([2]; read-out: IC50): 13.6 µM

CCOC(=O)c1csc(N/N=C(\C)c2cccnc2)n1
inhibition (INH) [4]: Active | inhibition (INH) [5]: Active | IC50 ([1]; read-out: IC50): 6.57 µM | IC50 ([2]; read-out: IC50): 0.0722 µM

CCOC(=O)c1csc(N/N=C(\C)c2ccncc2)n1
inhibition (INH) [3]: Active | inhibition (INH) [4]: Active | IC50 ([1]; read-out: IC50): 6.63 µM | IC50 ([2]; read-out: IC50): 0.127 µM

CCOC(=O)c1csc(N/N=C(\C)c2ccccn2)n1
IC50 [1]: Not Active | IC50 [2]: Not Active
